Compound activity from PubChem.
M18AAP inhibitor: blocks P. falciparum M18 aspartyl aminopeptidase | recombinant PfM18AAP, H-Glu-NHMec fluorogenic cleavage | inhibition, % at 7.35 µM | actives 1.2% (n = 290,000) | AID 1822;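 active means inhibition above the campaign mean inhibition over all tested compounds plus 3 SD, cut at about 28% in these data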;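 further: 0% = plate median of test compound wells and 100% = 2 mM ZnCl2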
ALR H2O2 inh: inhibitors of human sulfhydryl oxidase ALR. P55789. purified ALR, DTT oxidation, H2O2 HRP-luminol luminescence. inhibition, % (test concentration not listed). actives 3.8% (n = 290,000). AID 485317;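 active means mean replicate inhibition above about 79%, with every replicate also reaching it, limit read from the data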
Target sequence (P55789 whole entry, looked up): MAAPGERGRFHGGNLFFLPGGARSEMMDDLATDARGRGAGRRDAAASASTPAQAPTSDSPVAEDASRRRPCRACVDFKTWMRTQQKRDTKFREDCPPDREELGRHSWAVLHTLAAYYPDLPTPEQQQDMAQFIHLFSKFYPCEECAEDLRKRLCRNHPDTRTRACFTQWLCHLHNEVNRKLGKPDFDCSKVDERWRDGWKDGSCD
NS3 helicase inh: HCV NS3 helicase inhibition; AID 1800; actives 0.56% (n = 290,000); inhibition, % at 10.9 µM; NS3 helicase DNA unwinding, Cy5 molecular beacon fluorescence;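 active means inhibition above the mean of all tested compounds plus 3 SD, set per campaign, cut at about 35% in these data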;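 further: 0% = DMSO wells and 100% = thioflavine S control wells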
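Material: hepatitis C virus NS3 helicase domain fragment enzyme; measured by: Cy5 fluorescence, 0 and 60 min reads; control set: DMSO and thioflavine S; incubation: 60 min unwinding reaction at 25 °C after ATP addition; read-out basis: % inhibition from 60/0 min fluorescence ratio, DMSO 0%, thioflavine S 100%; repeats: singlicate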
core dimer inh: blocks dimerization of HCV core protein; TR-FRET GST/Flag-core106 dimerization, 1536-well; inhibition, % at 5 µM; actives 0.33% (n = 300,000);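 active means inhibition above the mean of all tested compounds plus 3 SD, set per screening campaign, cut at about 45% in these data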
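Test system: GST/Flag-tagged HCV core106 proteins; Medium: KF-containing HEPES buffer, pH 7.45, DTT, CHAPS, BSA; Times: compound-protein-antibody incubation 4 h at 22.5 °C; Detection: TR-FRET 671 and 617 nm emission; Benchmarks: wells lacking GST-core106 and wells with excess unlabelled core106.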
EBNA-1 inh: blocks EBNA-1 binding to DNA; EBNA-1 DNA binding, fluorescence polarization; actives 0.34% (n = 300,000); inhibition, % at 14.8 µM; in the data active means inhibition above about 28%
ZTA DNA inh: ZTA (EBV) inhibition in EBNA-1 counter-screen | P03206 | inhibition, % at 11 µM | actives 0.15% (n = 320,000) | ZTA-DNA binding, fluorescence polarization; in the data active means inhibition above about 33%
Target sequence (P03206 whole entry, looked up): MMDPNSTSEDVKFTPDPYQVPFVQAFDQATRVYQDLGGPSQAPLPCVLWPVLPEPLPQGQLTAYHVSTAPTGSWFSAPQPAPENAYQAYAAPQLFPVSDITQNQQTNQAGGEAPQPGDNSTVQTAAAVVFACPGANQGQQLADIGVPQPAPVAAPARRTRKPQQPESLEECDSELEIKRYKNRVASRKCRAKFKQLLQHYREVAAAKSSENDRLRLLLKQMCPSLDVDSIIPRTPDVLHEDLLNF
NS3 helicase cf: confirmation of Hepatitis C virus NS3 helicase inhibitors. inhibition, % at 10.9 µM. actives 31% (n = 1,600). shares compounds with NS3 helicase inh. AID 1943. NS3 helicase DNA unwinding, Cy5 molecular beacon fluorescence;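 active means inhibition above the mean of all tested compounds plus 3 SD, cutoff set per campaign, cut at about 36% in these data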
DNA FID counter: counter-screen for HCV NS3 helicase inhibitors: DNA intercalator displacement; shares compounds with NS3 helicase inh; DNA fluorescent intercalator displacement, fluorescence; inhibition, % at 7.9 µM; actives 4% (n = 1,600); AID 1945; in the data active means inhibition above about 37%;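 further: 0% = vehicle and 100% = reference compound; higher means more displacement of ethidium bromide from the DNA hairpin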
DNA FID DR: displaces fluorescent intercalator from DNA, HCV helicase counter-screen | shares compounds with NS3 helicase inh | fluorescent intercalator displacement from DNA, fluorescence | IC50, µM | 120 tested, under 10 active | AID 2172; call rule not given here
Active calls of the source: *; / = not tested or not shown; + = active, no number. Rows were chosen to be rich in hits. Some 5.2% of all compounds tested hit in one or more screens of this group.

SMILES	M18AAP inhibitor	ALR H2O2 inh	NS3 helicase inh	core dimer inh	EBNA-1 inh	ZTA DNA inh	NS3 helicase cf	DNA FID counter	others
O=c1[nH]c(=S)n(Cc2ccco2)c(O)c1C=NCc1cccs1	8	9	3	55*	0	5	/	/
CCCCN1C(=O)/C(=C/c2ccc(N3CCCCCC3)cc2)C(=O)NC1=S	6	9	39*	12	3	13	29	0
O=C(c1ccc(-c2ccccc2)cc1)C1CCCN(Cc2ccn[nH]2)C1 (stereo not drawn)	-6	6	-16	3	1	0	/	/
Cc1cc(/C=C2\C(=O)NC(=O)N(c3ccc(Cl)cc3)C2=O)c(C)n1-c1sc2c(c1C#N)CCCC2	17	5	28	47*	2	10	/	/
CC(C)(C)N1C(=O)NC(=O)/C(=C\c2ccc3c(c2)CCN3CCCCl)C1=O	14	90*	97*	13	-1	7	-12	4
CC(C)c1ccc(-n2c(O)c(C=NC(CCS(C)=O)C(=O)O)c(=O)[nH]c2=S)cc1 (stereo not drawn)	1	15	40*	-5	-8	1	-8	12
COC(=O)C1=C(c2c(C)noc2C)C[C@@H]2CC[C@H]1N2C(=O)NCCOc1ccccc1	/	6	/	/	/	-14	/	/
COc1ccc(OC)c(N2C(=O)/C(=C/c3ccco3)C(=O)NC2=S)c1	-42	4	44*	83*	103*	75*	104*	62*
O=C1CN=C(c2ccccc2)c2cc(Br)ccc2N1	-12	-10	-6	4	1	-3	/	/
Cc1ccc(N2C(=O)/C(=C/c3ccc(CN(CCC#N)S(C)(=O)=O)o3)C(=O)NC2=S)cc1C	11	40	44*	51*	-4	7	66*	24
COc1ccc2c(c1O)-c1c(OC)c(OC)cc3c1[C@H](C2)N(C)CC3	/	-20	/	0	2	-3	/	/
COc1ccccc1N1C(=O)NC(=O)/C(=C/c2ccc3c(c2)Cc2ccccc2-3)C1=O	4	3	12	0	7	-2	/	/
O=C1NC(=O)N(c2ccc(Cl)cc2)C(=O)/C1=C\c1ccc(Sc2nc3ccccc3[nH]2)o1	2	48	44*	23	5	-3	76*	-7
CN1/C(=C\C=C\C2=[N+](C)c3ccc4ccccc4c3C2(C)C)C(C)(C)c2ccccc21	1	/	33	-22	101*	+	/	/
Cc1[nH]c2ccc(OCc3ccccc3)cc2c1CCN	-1	12	-59	-9	-11	-5	/	/
COC(=O)CC1(CC(=O)OC)C(=O)N(c2ccccc2)C(=O)N(c2ccccc2)C1=O	2	-3	11	7	0	6	/	/
Cc1ccc(-n2c(C)cc(/C=C3/C(=O)NC(=O)N(Cc4ccco4)C3=O)c2C)cc1	12	18	63*	21	5	0	8	-20
C=CCN1C(=O)NC(=O)/C(=C/c2c(CCN(C)C(=O)c3ccccc3)cc3c(c2OC)OCO3)C1=O	10	12	54*	0	-4	3	-32	-17
O=C1NC(=S)N(c2ccc(F)cc2)C(=O)/C1=C\c1ccoc1	9	/	28	/	/	/	/	/
CCc1ccc(-c2nn(Cc3ccccc3)cc2C=O)cc1	14	2	0	-8	-3	-21	/	/
O=C(N/N=C/c1c(O)n(CCC2=CCCCC2)c(=O)[nH]c1=O)c1ccccc1	-1	9	12	1	-8	8	/	/
O=C1NC(=O)C(=Cc2ccc(-c3ccc(S(=O)(=O)N4CCOCC4)cc3)o2)C(=O)N1	-4	92*	42*	6	-1	8	-5	1
Cc1ccc(N2C(=O)NC(=O)/C(=C\C=C\c3ccco3)C2=O)cc1C	12	96*	38*	8	-2	19	62*	15	DNA FID DR=>79
Cc1cc(/C=C2\C(=O)NC(=O)N(Cc3ccco3)C2=O)c(C)n1-c1ccc(C(=O)O)cc1	24	61	24	6	-16	0	/	/
O=C(N/N=C/c1c(O)n(CCC2=CCCCC2)c(=S)[nH]c1=O)c1ccccc1	-1	50	40*	18	3	13	99*	4	DNA FID DR=>79
SMILES	M18AAP inhibitor	ALR H2O2 inh	NS3 helicase inh	core dimer inh	EBNA-1 inh	ZTA DNA inh	NS3 helicase cf	DNA FID counter	others
C=C1C[C@@H]2[C@H](CC[C@]3(C)C(=O)CC[C@@H]23)[C@@]2(C)C=CC(=O)C=C12	3	1	-9	19	3	21	/	/
CCOc1ccc(N2C(=O)/C(=C/c3ccc(C)o3)C(=O)NC2=S)cc1	13	/	49*	31	-12	2	70*	-2
C=CCN1C(=O)/C(=C/c2ccc(Br)s2)C(=O)NC1=S	13	8	46*	-9	-14	-3	68*	9
Cc1cc(/C=C2\C(=O)NC(=O)N(c3cccc(F)c3)C2=O)c(C)n1-c1ccc(C(=O)O)c(Cl)c1	8	45	16	14	0	4	/	/
Cc1cc(/C=C2\C(=O)NC(=O)N(Cc3ccccc3Cl)C2=O)c(C)n1-c1ccc(C(=O)O)cc1	16	32	32	11	-15	16	/	/
Cc1ccc(N2C(=O)NC(=O)/C(=C\C=C\c3ccco3)C2=O)cc1	16	55	42*	2	-8	17	39*	20
Cc1ccc(/C=C2\C(=O)NC(=O)N(Cc3ccccc3Cl)C2=O)o1	-5	99*	19	13	-4	0	/	/
CC1Oc2cc3c(-c4c(O)cc(O)c5c(O)c6c(cc45)OC(C)C(C)C6=O)c(O)cc(O)c3c(O)c2C(=O)C1C (stereo not drawn)	15	-24	50*	-10	5	-1	96*	64*
CNC(=S)N(C)CCc1cc2c(c(OC)c1C=C1C(=O)NC(=O)NC1=O)OCO2	-6	-2	-1	2	8	0	/	/
COC(=O)C(O)(c1ccc(NC(=O)Oc2ccccc2)cc1)C(F)(F)F (stereo not drawn)	-3	-3	8	-2	8	5	/	/
Cc1ccccc1-n1c(C)cc(/C=C2/C(=O)NC(=O)N(Cc3ccco3)C2=O)c1C	19	0	40*	29	-5	13	4	-15
Cc1ccc(/C=C2\C(=O)NC(=S)N(c3cccc(F)c3)C2=O)o1	11	31	37*	18	11	18	65*	5
COC(=O)c1cn(C(=O)c2cccc3ccccc23)c2ccccc12	5	30	-2	1	-3	-12	/	/
COc1ccc(N2C(=O)/C(=C/c3ccc(C)o3)C(=O)NC2=S)cc1	9	/	-2	/	/	/	/	/
O=C1NC(=O)C(=Cc2ccc(Sc3ccccc3)o2)C(=O)N1	10	43	9	6	5	5	/	/
